# System: HepG2
# Test: Cytotoxicity against human HepG2 cells after 48 hrs by MTT assay
# Type: functional, cell-based
# Settings: HepG2, 48 h
# Summary of the method: (§1)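 Cells grown in RPMI 1640 or DMEM-Ham's F12 with 10% FBS, 2 mmol/L L-glutamine, penicillin/streptomycin, at 37 °C, 5% CO2. Exponential-phase cells seeded at 6000/well, incubated 24 h, then exposed 48 h to 0.1–10 µM compound (DMSO ≤0.1% final). MTT 0.5 mg/mL added for 3 h, formazan dissolved in DMSO, read at 570-690 nm. IC50 from % viability; three independent assays, triplicate wells.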
row,SMILES,IC50 [µM]
1,COc1ccc(O)c2c1C(=O)C=C([C@H](CC=C(C)C)OC(=O)C=C(C)C)C2=O,0.97
2,COc1ccc(O)c2c1C(=O)C(CCC=C(C)C)=CC2=O,8.05
3,COc1ccc(O)c2c1C(=O)C=C([C@H](CC=C(C)C)OC(C)=O)C2=O,0.87
4,COc1ccc(O)c2c1C(=O)C=C(CCC=C(C)C)C2=O,7.64
5,CC(C)=CC[C@H](OC(=O)C=C(C)C)C1=CC(=O)c2c(O)ccc(O)c2C1=O,1

# System: DU-145
# Test: Cytotoxicity against human DU145 cells after 48 hrs by MTT assay
# Type: functional, cell-based
# Settings: DU-145, 48 h
# Summary of the method: as §1
row,SMILES,IC50 [µM]
1,COc1ccc(O)c2c1C(=O)C=C([C@H](CC=C(C)C)OC(=O)C=C(C)C)C2=O,8.55
2,COc1ccc(O)c2c1C(=O)C(CCC=C(C)C)=CC2=O,12.1
3,COc1ccc(O)c2c1C(=O)C=C([C@H](CC=C(C)C)OC(C)=O)C2=O,7.41
4,COc1ccc(O)c2c1C(=O)C=C(CCC=C(C)C)C2=O,8.71
5,CC(C)=CC[C@H](OC(=O)C=C(C)C)C1=CC(=O)c2c(O)ccc(O)c2C1=O,4.81

# System: HeLa
# Test: Cytotoxicity against human HeLa cells after 48 hrs by MTT assay
# Type: functional, cell-based
# Settings: not given
# Summary of the method: as §1
row,SMILES,IC50 [µM]
1,COc1ccc(O)c2c1C(=O)C=C([C@H](CC=C(C)C)OC(=O)C=C(C)C)C2=O,0.82
2,COc1ccc(O)c2c1C(=O)C(CCC=C(C)C)=CC2=O,6.38
3,COc1ccc(O)c2c1C(=O)C=C([C@H](CC=C(C)C)OC(C)=O)C2=O,0.66
4,COc1ccc(O)c2c1C(=O)C=C(CCC=C(C)C)C2=O,0.91
5,CC(C)=CC[C@H](OC(=O)C=C(C)C)C1=CC(=O)c2c(O)ccc(O)c2C1=O,0.96

# System: AU565
# Test: Cytotoxicity against human AU565 cells after 48 hrs by MTT assay
# Type: functional, cell-based
# Settings: AU565, 48 h
# Summary of the method: as §1
row,SMILES,IC50 [µM]
1,COc1ccc(O)c2c1C(=O)C=C([C@H](CC=C(C)C)OC(=O)C=C(C)C)C2=O,0.75
2,COc1ccc(O)c2c1C(=O)C(CCC=C(C)C)=CC2=O,7.08
3,COc1ccc(O)c2c1C(=O)C=C([C@H](CC=C(C)C)OC(C)=O)C2=O,0.59
4,COc1ccc(O)c2c1C(=O)C=C(CCC=C(C)C)C2=O,0.88
5,CC(C)=CC[C@H](OC(=O)C=C(C)C)C1=CC(=O)c2c(O)ccc(O)c2C1=O,0.62

# System: LNCaP
# Test: Cytotoxicity against human LNCAP cells after 48 hrs by MTT assay
# Type: functional, cell-based
# Settings: not given
# Summary of the method: as §1
row,SMILES,IC50 [µM]
1,COc1ccc(O)c2c1C(=O)C=C([C@H](CC=C(C)C)OC(=O)C=C(C)C)C2=O,11.4
2,COc1ccc(O)c2c1C(=O)C(CCC=C(C)C)=CC2=O,11.1
3,COc1ccc(O)c2c1C(=O)C=C([C@H](CC=C(C)C)OC(C)=O)C2=O,11
4,COc1ccc(O)c2c1C(=O)C=C(CCC=C(C)C)C2=O,10.9
5,CC(C)=CC[C@H](OC(=O)C=C(C)C)C1=CC(=O)c2c(O)ccc(O)c2C1=O,11.3

# System: NIH3T3
# Test: Cytotoxicity against mouse 3T3 cells after 48 hrs by MTT assay
# Type: cell-based
# Settings: NIH3T3, 48 h
# Summary of the method: as §1
row,SMILES,IC50 [µM]
1,COc1ccc(O)c2c1C(=O)C=C([C@H](CC=C(C)C)OC(=O)C=C(C)C)C2=O,4.67
2,COc1ccc(O)c2c1C(=O)C(CCC=C(C)C)=CC2=O,6.57
3,COc1ccc(O)c2c1C(=O)C=C([C@H](CC=C(C)C)OC(C)=O)C2=O,0.66
4,COc1ccc(O)c2c1C(=O)C=C(CCC=C(C)C)C2=O,5.18
5,CC(C)=CC[C@H](OC(=O)C=C(C)C)C1=CC(=O)c2c(O)ccc(O)c2C1=O,0.77

# System: not listed separately
# Test: Cytotoxicity against human Hep3B cells after 48 hrs by MTT assay
# Type: functional, cell-based, Hep 3B2
# Settings: not given
# Summary of the method: as §1
row,SMILES,IC50 [µM]
1,COc1ccc(O)c2c1C(=O)C=C([C@H](CC=C(C)C)OC(=O)C=C(C)C)C2=O,11.8
2,COc1ccc(O)c2c1C(=O)C(CCC=C(C)C)=CC2=O,24.5
3,COc1ccc(O)c2c1C(=O)C=C([C@H](CC=C(C)C)OC(C)=O)C2=O,10.2
4,COc1ccc(O)c2c1C(=O)C=C(CCC=C(C)C)C2=O,15.8
5,CC(C)=CC[C@H](OC(=O)C=C(C)C)C1=CC(=O)c2c(O)ccc(O)c2C1=O,4.09

# System: MDA-MB-231
# Test: Cytotoxicity against human MDA-MB-231 cells after 48 hrs by MTT assay
# Type: functional, cell-based
# Settings: MDA-MB-231, 48 h
# Summary of the method: as §1
row,SMILES,IC50 [µM]
1,COc1ccc(O)c2c1C(=O)C=C([C@H](CC=C(C)C)OC(=O)C=C(C)C)C2=O,0.26
2,COc1ccc(O)c2c1C(=O)C(CCC=C(C)C)=CC2=O,5.11
3,COc1ccc(O)c2c1C(=O)C=C([C@H](CC=C(C)C)OC(C)=O)C2=O,0.09
4,COc1ccc(O)c2c1C(=O)C=C(CCC=C(C)C)C2=O,1.19
5,CC(C)=CC[C@H](OC(=O)C=C(C)C)C1=CC(=O)c2c(O)ccc(O)c2C1=O,0.32

# System: MCF7
# Test: Cytotoxicity against human MCF7 cells after 48 hrs by MTT assay
# Type: functional, cell-based
# Settings: MCF7, 48 h
# Summary of the method: as §1
row,SMILES,IC50 [µM]
1,COc1ccc(O)c2c1C(=O)C=C([C@H](CC=C(C)C)OC(=O)C=C(C)C)C2=O,14.8
2,COc1ccc(O)c2c1C(=O)C(CCC=C(C)C)=CC2=O,11.9
3,COc1ccc(O)c2c1C(=O)C=C([C@H](CC=C(C)C)OC(C)=O)C2=O,14.1
4,COc1ccc(O)c2c1C(=O)C=C(CCC=C(C)C)C2=O,16
5,CC(C)=CC[C@H](OC(=O)C=C(C)C)C1=CC(=O)c2c(O)ccc(O)c2C1=O,5.15

# System: PC-3
# Test: Cytotoxicity against human PC3 cells after 48 hrs by MTT assay
# Type: functional, cell-based
# Settings: PC-3, 48 h
# Summary of the method: as §1
row,SMILES,IC50 [µM]
1,COc1ccc(O)c2c1C(=O)C=C([C@H](CC=C(C)C)OC(=O)C=C(C)C)C2=O,0.42
2,COc1ccc(O)c2c1C(=O)C(CCC=C(C)C)=CC2=O,7.48
3,COc1ccc(O)c2c1C(=O)C=C([C@H](CC=C(C)C)OC(C)=O)C2=O,0.78
4,COc1ccc(O)c2c1C(=O)C=C(CCC=C(C)C)C2=O,6.81
5,CC(C)=CC[C@H](OC(=O)C=C(C)C)C1=CC(=O)c2c(O)ccc(O)c2C1=O,1.1

# System: HT-29
# Test: Cytotoxicity against human HT-29 cells after 48 hrs by MTT assay
# Type: functional, cell-based
# Settings: HT-29, 48 h
# Summary of the method: as §1
row,SMILES,IC50 [µM]
1,COc1ccc(O)c2c1C(=O)C=C([C@H](CC=C(C)C)OC(=O)C=C(C)C)C2=O,0.59
2,COc1ccc(O)c2c1C(=O)C(CCC=C(C)C)=CC2=O,5.98
3,COc1ccc(O)c2c1C(=O)C=C([C@H](CC=C(C)C)OC(C)=O)C2=O,0.62
4,COc1ccc(O)c2c1C(=O)C=C(CCC=C(C)C)C2=O,5.09
5,CC(C)=CC[C@H](OC(=O)C=C(C)C)C1=CC(=O)c2c(O)ccc(O)c2C1=O,0.8

# System: SAOS-2
# Test: Cytotoxicity against human Saos2 cells after 48 hrs by MTT assay
# Type: functional, cell-based
# Settings: SAOS-2, 48 h
# Summary of the method: as §1
row,SMILES,IC50 [µM]
1,COc1ccc(O)c2c1C(=O)C=C([C@H](CC=C(C)C)OC(=O)C=C(C)C)C2=O,14.5
2,COc1ccc(O)c2c1C(=O)C(CCC=C(C)C)=CC2=O,12.5
3,COc1ccc(O)c2c1C(=O)C=C([C@H](CC=C(C)C)OC(C)=O)C2=O,13.8
4,COc1ccc(O)c2c1C(=O)C=C(CCC=C(C)C)C2=O,20.4
5,CC(C)=CC[C@H](OC(=O)C=C(C)C)C1=CC(=O)c2c(O)ccc(O)c2C1=O,0.84

# System: Vero
# Test: Cytotoxicity against african green monkey Vero cells after 48 hrs by MTT assay
# Type: cell-based
# Settings: Chlorocebus sabaeus
# Summary of the method: as §1
row,SMILES,IC50 [µM]
1,COc1ccc(O)c2c1C(=O)C=C([C@H](CC=C(C)C)OC(=O)C=C(C)C)C2=O,0.79
2,COc1ccc(O)c2c1C(=O)C(CCC=C(C)C)=CC2=O,6.39
3,COc1ccc(O)c2c1C(=O)C=C([C@H](CC=C(C)C)OC(C)=O)C2=O,0.59
4,COc1ccc(O)c2c1C(=O)C=C(CCC=C(C)C)C2=O,0.98
5,CC(C)=CC[C@H](OC(=O)C=C(C)C)C1=CC(=O)c2c(O)ccc(O)c2C1=O,0.32

# System: SK-BR-3
# Test: Cytotoxicity against human SKBR3 cells after 48 hrs by MTT assay
# Type: functional, cell-based
# Settings: SK-BR-3, 48 h
# Summary of the method: as §1
row,SMILES,IC50 [µM]
1,COc1ccc(O)c2c1C(=O)C=C([C@H](CC=C(C)C)OC(=O)C=C(C)C)C2=O,0.83
2,COc1ccc(O)c2c1C(=O)C(CCC=C(C)C)=CC2=O,6.52
3,COc1ccc(O)c2c1C(=O)C=C([C@H](CC=C(C)C)OC(C)=O)C2=O,0.44
4,COc1ccc(O)c2c1C(=O)C=C(CCC=C(C)C)C2=O,2.2
5,CC(C)=CC[C@H](OC(=O)C=C(C)C)C1=CC(=O)c2c(O)ccc(O)c2C1=O,0.68
